Measured values published in publication PMC8158046 (Oncoimmunology, 2021).
Positions of bridges follow the written chain, without caps; N, C: chain ends. Chains are numbered I, II in the order given. No end group written: not given here.

Columns and labels:
MDA-MB-231 cells = assay: Tumor cell density by inverted microscope, MDA-MB-231; type: cell-based, human; conditions: 10 μg/ml; for effect on MDA-MB-231 tumor cells in the absence of PBMCs: monolayer without PBMC, microscope
Outline: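 Tumor cells (MDA-MB-231 or MDA-MB-468, 4x10^5/2 ml) were plated overnight, then cultured with or without donor PBMCs (2x10^6/ml). Test compound or scrambled peptide was added at 10 µg/ml at 37°C, 5% CO2. Wells were washed once with PBS and cell density was documented by inverted light microscopy.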

CD45 signaling pathway [1] = type: cell-based, human; conditions: incubated with C24D for 5 to 24 hours, 5 separate experiments
CD45 signaling pathway [2] = assay: Protein phosphorylation by western blot in fresh PBMCs from TNBC patients; type: cell-based, human; conditions: fresh PBMCs from 5 TNBC patients, C24D 5 to 60 minutes, mean ± SD
Outline: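 PBMCs were lysed in buffer containing phosphatase inhibitors (NaF, Na3VO4, β-glycerophosphate), freeze-thawed once and cleared at 14,000 rpm. Lysates were run on 10% SDS-PAGE and blotted for phospho-Lck Y505, phospho-Lck Y394, phospho-VAV-1 Y174 and phospho-ZAP70 Y493, with GAPDH as loading control. Bands were quantified by infrared imaging, normalized to control, and reported as mean ± SD.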

CD45 signaling pathway [3] = assay: CD45 signal transduction by western blot, PBMC/MDA-MB-231 co-cultures; type: cell-based, human; conditions: 10 µg/ml, n = 9, p <0.27
[4] = Stability in human whole blood; type: in vitro ADME
MDA-MB-231 xenograft = assay: MDA-MB-231 tumor xenograft in nude mice given human PBMCs; type: in vivo, BALB/C nude mice; conditions: for increase in human IFN-γ secretion in serum versus S-C24D group: 13 days after PBMC administration, p <0.05
Outline: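 Female BALB/c nude mice (5–6 weeks) received 4x10^6 MDA-MB-231 cells s.c. in the right flank. At ~100 mm3 (day 6) they were randomized. Human PBMCs from 2 female donors were pre-incubated 5 min with test compound, scrambled peptide or PBS, then given IV. Treatment (60 or 300 µg/mouse in 200 µl PBS) followed IV twice weekly for 2 weeks. At 13 days, serum human IFNγ was measured. Paraffin tumor sections (pH 6 retrieval) were immunostained for CD45, activated CD56, CD8 and cleaved caspase-3, and 5 fields/slide on 5 slides were quantified.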

[5] = test system: MCF-10A normal breast cells; assay: MCF-10A cell killing by FACS; type: cell-based, human; conditions: for spontaneous cell apoptosis (killing) of MCF-10A cells: 10 μg/ml, 4–6 days, PBMC+MCF-10A, N = 3, mean ± SD
Outline: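 MCF-10A cells were co-cultured with donor PBMCs (2x10^6/ml) plus test compound or scrambled peptide at 37°C, 5% CO2. Adherent cells were then detached. Anti-CD45 staining was used to exclude leukocytes, and apoptosis in the gated CD45-negative cells was measured by Annexin V/PI flow cytometry.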

CD45 receptor [6] = target: T1, CD45 receptor (Homo sapiens, UniProt P08575); type: in vitro ADME; conditions: 1.5 μM C24D, 3 hours after adding, ELISA read-out
T1 sequence (P08575 26-1306): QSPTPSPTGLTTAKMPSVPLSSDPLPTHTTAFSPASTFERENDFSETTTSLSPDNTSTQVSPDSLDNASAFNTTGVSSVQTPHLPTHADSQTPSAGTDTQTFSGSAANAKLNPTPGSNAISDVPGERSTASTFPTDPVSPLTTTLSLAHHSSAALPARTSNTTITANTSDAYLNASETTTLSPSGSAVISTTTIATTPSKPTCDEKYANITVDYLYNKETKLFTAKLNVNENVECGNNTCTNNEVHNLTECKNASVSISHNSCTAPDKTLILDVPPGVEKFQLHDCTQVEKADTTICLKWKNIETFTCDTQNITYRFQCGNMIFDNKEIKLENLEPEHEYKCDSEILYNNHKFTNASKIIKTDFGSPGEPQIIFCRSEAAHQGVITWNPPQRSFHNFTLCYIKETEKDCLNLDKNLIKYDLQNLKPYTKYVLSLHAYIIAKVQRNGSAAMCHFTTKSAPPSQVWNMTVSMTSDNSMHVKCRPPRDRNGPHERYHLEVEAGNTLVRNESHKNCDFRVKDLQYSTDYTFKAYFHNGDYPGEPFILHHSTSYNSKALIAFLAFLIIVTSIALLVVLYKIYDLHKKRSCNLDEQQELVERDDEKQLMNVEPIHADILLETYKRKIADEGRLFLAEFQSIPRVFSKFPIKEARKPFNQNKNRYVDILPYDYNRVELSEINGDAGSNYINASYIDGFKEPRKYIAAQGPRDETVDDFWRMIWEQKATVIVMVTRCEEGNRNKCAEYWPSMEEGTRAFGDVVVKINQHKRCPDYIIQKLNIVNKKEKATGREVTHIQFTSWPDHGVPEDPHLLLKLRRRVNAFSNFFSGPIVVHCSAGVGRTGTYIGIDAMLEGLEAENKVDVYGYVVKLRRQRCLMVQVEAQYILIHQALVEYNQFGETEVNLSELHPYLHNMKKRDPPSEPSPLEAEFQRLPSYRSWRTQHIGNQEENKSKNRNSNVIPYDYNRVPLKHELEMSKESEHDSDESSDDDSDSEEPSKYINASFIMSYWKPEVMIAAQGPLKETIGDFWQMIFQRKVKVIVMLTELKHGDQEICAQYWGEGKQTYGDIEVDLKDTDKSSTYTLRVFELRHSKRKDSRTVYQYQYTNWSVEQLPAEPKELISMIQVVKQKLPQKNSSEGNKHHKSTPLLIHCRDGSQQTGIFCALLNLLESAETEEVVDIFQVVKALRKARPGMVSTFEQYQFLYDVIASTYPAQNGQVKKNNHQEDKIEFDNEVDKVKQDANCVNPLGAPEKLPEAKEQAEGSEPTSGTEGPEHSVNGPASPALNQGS

CD45 receptor [7] = target: T2, CD45 receptor (Homo sapiens, UniProt P08575); type: cell-based; conditions: CD45 blocked with monoclonal antibody and blocking peptide, n = 5
T2 sequence (P08575 195-577 limits assumed): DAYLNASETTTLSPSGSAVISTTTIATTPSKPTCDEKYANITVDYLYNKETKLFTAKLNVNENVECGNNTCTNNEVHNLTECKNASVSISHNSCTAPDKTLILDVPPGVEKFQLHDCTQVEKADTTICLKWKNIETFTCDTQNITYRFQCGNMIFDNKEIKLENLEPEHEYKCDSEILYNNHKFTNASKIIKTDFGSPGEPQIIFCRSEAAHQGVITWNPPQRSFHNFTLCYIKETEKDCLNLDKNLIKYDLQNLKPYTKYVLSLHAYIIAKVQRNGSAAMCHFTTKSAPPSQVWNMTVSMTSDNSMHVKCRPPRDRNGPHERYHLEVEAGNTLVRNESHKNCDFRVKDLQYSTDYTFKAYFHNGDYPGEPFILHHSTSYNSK

CD45 signaling pathway [8] = assay: CD45 signal transduction by intracellular FACS, PBMC/MDA-MB-231 co-cultures; type: cell-based, human; conditions: PBMCs co-cultured with MDA-MB-231 for 24hs, C24D for 15 minutes
Outline: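 PBMCs (2x10^6/ml, RPMI with 5% AB serum) were co-cultured for 24 h at 37°C, 5% CO2 with MDA-MB-231 cells pre-plated overnight (4x10^5/2 ml). Test compound was then added for 15 minutes. Phosphorylation was read by FACS in live PBMCs and normalized to the scrambled-peptide control.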

[9] = test system: PBMCs from healthy female donors co-cultured with MDA-MB-231; assay: FACS of activated PBMC sub-populations in co-cultures with MDA-MB-231; type: cell-based, human
Outline: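 Lymphocytes were recovered from tumor/PBMC co-cultures; samples with >98% CD45+ cells were used. Cells (0.5x10^6/50 µl PBS) were stained for CD4, CD8, CD56, NKG2D, CD14, CD69, CD57 and CD137. Gated live cells were analysed by flow cytometry; mean ± SD reported, ANOVA with Tukey-Kramer.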

[10] = test system: PBMCs co-cultured with MDA-MB-231; assay: Cytokine secretion by ELISA in supernatants of PBMC/MDA-MB-231 co-cultures; type: cell-based, human
Outline: (§1)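 Target cells (MDA-MB-231, MDA-MB-468 or DMEM/10% FCS-grown MCF-10A; 4x10^5/2 ml) were plated overnight. PBMCs (2x10^6/ml, RPMI with 5% AB serum) were added, with test compound added at once (0.1–60 µg/ml) and scrambled peptide as control, at 37°C, 5% CO2. Supernatants were cleared (1200 rpm, 10 min) and stored at −80°C. IFNγ, TNFα, IL-2 and IL-1β were measured by ELISA.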

[11] = test system: PBMCs co-cultured with MCF-10A; assay: Cytokine secretion in co-cultures of MCF-10A normal breast cells and PBMCs; type: cell-based, human; conditions: MCF-10A/PBMC co-culture after C24D, n = 3
Outline: as §1

CD45 receptor [12] = target: T2, CD45 receptor; assay: FACS analysis of C24D binding to PBMC sub-populations
[13] = 10 μg/ml C24D added to co-cultures
[14] = 10 μg/ml C24D, PBMCs from 11 healthy female donors, mean ± SD

I: CGHHLLRPRRRKRPHSIPTPILIFRSP / II: CGHHLLRPRRRKRPHSIPTPILIFRSP (disulfide I:1-II:1) [C24D]
tumor apoptosis seen by microscope in PBMC/MDA-MB-231 co-cultures (MDA-MB-231 cells; PBMCs from healthy donors): massive tumor apoptosis
effect on MDA-MB-231 tumor cells in the absence of PBMCs (MDA-MB-231 cells): no effect
Lck, ZAP70 and VAV-1 activation in fresh PBMCs from healthy donors in the absence of tumors (CD45 signaling pathway [1]): no effect
phosphorylation of Lck Y394 after addition of C24D, normalized to control (CD45 signaling pathway [2]): 117.4 ± 36.2%
phosphorylation of Lck Y505 after addition of C24D, normalized to control (CD45 signaling pathway [2]): 79.2 ± 3.6%
phosphorylation of VAV-1 after addition of C24D, normalized to control (CD45 signaling pathway [2]): 88.4 ± 26.9%
phosphorylation of ZAP70 Y493 after addition of C24D, normalized to control (CD45 signaling pathway [2]): 116.4 ± 10.4%
phosphorylation of Lck Y394 (CD45 signaling pathway [3]): increased, but not significant statistically
half-life [4]: 2.75 h
tumor cell apoptosis (Cleaved Caspase-3 immunofluorescence) (MDA-MB-231 xenograft; 60 μg (p <0.0013) and 300 μg (p <0.049) per mouse): significant increase
increase in human IFN-γ secretion in serum versus S-C24D group (MDA-MB-231 xenograft; 60 μg per mouse): 68%
increase in human IFN-γ secretion in serum versus S-C24D group (MDA-MB-231 xenograft; 300 μg per mouse): 82%
infiltration of human CD45+ cells in the tumor (immunofluorescence) (MDA-MB-231 xenograft; 60 and 300 μg doses vs S-C24D, p <0.015 and p <0.023): significantly induced
tumor-infiltrating NK (activated CD56+) cells (immunofluorescence) (MDA-MB-231 xenograft; 60 or 300 μg per mouse, p <0.011 and p <0.042): significant increase
tumor-infiltrating human CD8 T cells (immunofluorescence) (MDA-MB-231 xenograft; 60 or 300 μg per mouse, p <0.07 and p <0.1): non-significant
spontaneous cell apoptosis (killing) of MCF-10A cells [5]: 6.47 ± 0.94%
killing in MCF-10A and PBMCs co-cultures ([5]; treatment with C24D): failed to induce killing
decrease of binding to CD45 in the presence of human plasma (CD45 receptor [6]): 20%
IFN-γ in supernatants of co-cultures with blocked CD45 receptor (CD45 receptor [7]): 107 ± 27 pg/mL
phosphorylation of Y394 in Lck (CD45 signaling pathway [8]; n = 3): increase
increase of the phosphorylation of VAV-1 versus control (CD45 signaling pathway [8]; n = 3, mean ± SD): 36.2 ± 4.0%
increase of the phosphorylation of Y493 in ZAP70 versus control (CD45 signaling pathway [8]; n = 3, mean ± SD): 50.13 ± 10.2%
CD57 expression [9, 13]: not influenced
percentage of NKG2D+ and CD45RO+ cells [9, 13]: not influenced
percentage of CD4+/CD69+ cells [9, 14]: 4.1 ± 1.58%
percentage of CD8+/CD69+ cells [9, 14]: 33.23%
increase in secretion of IL-2 ([10]; C24D 4–6 days, MDA-MB-231/PBMC co-cultures, n = 7, p < 0.0007): 92.2%
increase in secretion of TNF-α ([10]; C24D 4–6 days, MDA-MB-231/PBMC co-cultures, n = 7, p < 0.04): 98%
increase in secretion of IFN-γ ([10]; C24D 4–6 days, MDA-MB-231/PBMC co-cultures, n = 8, p <0.03): 90%
cytokine secretion (IFNγ, IL-2, TNFα, IL-1β) in PBMCs alone ([10]; C24D added to PBMCs alone, no tumor cells): No effect
secretion of IL-1β by monocytes ([10]; C24D added to co-cultures): non-significant effect
TNF-α concentration [11]: 5.6 ± 0.2 pg/mL
percentage of C24D binding to CD16 after exposure to tumor cells (CD45 receptor [12]): not affected
leukocyte sub-populations that bound C24D (CD45 receptor [12]; PBMCs from healthy female donors, C24D conjugated to Alexa-488 dye): all 9 of the tested T, NK and monocyte sub-populations bound C24D
percentage of CD45+ gated PBMCs that bind C24D (double staining) (CD45 receptor [12]; anti CD45 monoclonal antibody (CD45-APC) and C24D-Alexa-488 conjugated peptide): 100%
effect of C24D treatment on C24D binding to CD8 and NKG2D sub-populations exposed to MDA-MB-231 (CD45 receptor [12]; p <0.05): reversed the decrease

CG-PPRIHPLKRISRTRLPRLHRPFHIS [S-C24D, reference compound]
effect on MDA-MB-231 tumor cells in the absence of PBMCs (MDA-MB-231 cells): no effect
spontaneous cell apoptosis (killing) of MCF-10A cells [5]: 7.25 ± 2.34%
IFN-γ in supernatants of co-cultures with blocked CD45 receptor (CD45 receptor [7]): 108 ± 20 pg/mL
